Source: ChEMBL document CHEMBL1123397, “Antiarrhythmic activity of 17 beta-aminoestratrienes. Comparison of 3-ols and 3-acetates with the corresponding 3-(3-amino-2-hydroxypropyl) ethers” (1986)
Converted amounts (≈) assume the structure as drawn. The source made the active and inactive calls. No cut-off for these calls is given here.

Experiments:
Cavia porcellus [1] = species: Cavia porcellus; assay: Compound was tested for antiarrhythmic activity (time taken to reach 90% repolarization) in guinea pig atria at 2(ug/mL) concentration; format: functional, Heart
Method in brief: (§1)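 Guinea pig left atria pinned in a recording chamber, superfused with carbogen-gassed Krebs solution at 35 ± 0.5 °C and electrically stimulated. Transmembrane action potentials were recorded with conventional microelectrodes, giving RMP, AP height, APD50, APD90 and maximum rate of depolarization. Values are mean ± SEM from n cells across five preparations.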

Cavia porcellus [2] = species: Cavia porcellus; assay: Compound was tested for antiarrhythmic activity expressed as resting membrane potential (RMP) in guinea pig atria at 4 ug/mL concentration; format: functional; details: Heart; method in brief: as §1
Rattus norvegicus [3] = assay: Effective dose of compound that antagonized arrhythmias evoked by coronary artery ligation in the rat was measured at 0.5 mg/kg dose; format: functional
Cavia porcellus [4] = species: Cavia porcellus; assay: Compound was tested for antiarrhythmic activity (maximum rate of phase 0 depolarization- MRD) in guinea pig atria at 8(ug/mL) concentration; format: functional, Heart; method in brief: as §1
Cavia porcellus [5] = species: Cavia porcellus; assay: Compound was tested for antiarrhythmic activity (time taken to reach 90% repolarization) in guinea pig atria at 8(ug/mL) concentration; format: functional, Heart; method in brief: as §1
Rattus norvegicus [6] = assay: Antagonism of Ventricular Fibrilloflutter (VF) evoked by coronary artery ligation in the rat measured at 2 mg/kg dose; format: functional, Heart
Method in brief: (§2)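 Male Wistar rats, anaesthetised and artificially ventilated, with left thoracotomy; silk suture under main left coronary artery. After stabilization, test drug or vehicle i.v.; 14 min later isoprenaline 10 μg/kg; 1 min after that the ligature was tightened and VF incidence recorded over 30 min. Carotid pressure and lead II ECG monitored continuously. 7-12 animals per group.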

Cavia porcellus [7] = species: Cavia porcellus; assay: Compound was tested for antiarrhythmic activity expressed as action potential height (AP) in guinea pig atria at 8(ug/mL) concentration; format: functional, Heart; method in brief: as §1
Cavia porcellus [8] = species: Cavia porcellus; assay: Compound was tested for antiarrhythmic activity (time taken to reach 90% repolarization) in guinea pig atria at 4(ug/mL) concentration; format: functional, Heart; method in brief: as §1
Cavia porcellus [9] = species: Cavia porcellus; assay: Compound was tested for antiarrhythmic activity expressed as resting membrane potential (RMP) in guinea pig atria at 8 ug/mL concentration; format: functional; details: Heart; method in brief: as §1
Cavia porcellus [10] = species: Cavia porcellus; assay: Compound was tested for antiarrhythmic activity (time taken to reach 50% repolarization) in guinea pig atria at 4(ug/mL) concentration; format: functional, Heart; method in brief: as §1
Cavia porcellus [11] = species: Cavia porcellus; assay: Compound was tested for antiarrhythmic activity expressed as action potential height (AP) in guinea pig atria at 2(ug/mL) concentration; format: functional, Heart; method in brief: as §1
Rattus norvegicus [12] = assay: Effect on heart rate after isoprenaline induced tachycardia in the anesthetized rat at 0.5 mg/kg dose; format: functional
Method in brief: (§3)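 Same ligation protocol in anaesthetised male Wistar rats. Heart rate was taken from the lead II ECG at three points: just before i.v. drug or vehicle, 14 min after it (just before isoprenaline 10 μg/kg), and 1 min after isoprenaline. Pre vs post rates and isoprenaline responses vs controls were compared by Student's t test. Mean ± SEM of 7-12 observations.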

Cavia porcellus [13] = species: Cavia porcellus; assay: Compound was tested for antiarrhythmic activity (maximum rate of phase 0 depolarization- MRD) in guinea pig atria at 2(ug/mL) concentration; format: functional, Heart; method in brief: as §1
Cavia porcellus [14] = species: Cavia porcellus; assay: Compound was tested for antiarrhythmic activity expressed as action potential height (AP) in guinea pig atria at 4(ug/mL) concentration; format: functional, Heart; method in brief: as §1
Cavia porcellus [15] = species: Cavia porcellus; assay: Compound was tested for antiarrhythmic activity (maximum rate of phase 0 depolarization- MRD) in guinea pig atria at 4(ug/mL) concentration; format: functional, Heart; method in brief: as §1
Rattus norvegicus [16] = species: Rattus norvegicus; assay: Maximum increase in heart rate evoked by isoprenaline.; format: functional
Method in brief: (§4)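 Test drug or vehicle was given i.v., and isoprenaline (10 µg/kg) 14 min later. Heart rate was read from the lead II ECG just before drug, at 14 min (pre-isoprenaline) and 1 min after isoprenaline. Compared by Student's t test; 7–12 animals per group; mean ± SEM.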

Cavia porcellus [17] = species: Cavia porcellus; assay: Concentration required to reduce maximum following frequencu (MFF) of isolated guinea pig atria by 25%; format: functional
Method in brief: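 Guinea pig left atria in an organ bath of Krebs solution at 35 °C, gassed with carbogen, electrically driven, isometric contractions recorded. Drugs added cumulatively; maximum following frequency determined 6 min after each concentration. Concentration reducing MFF by 25% (EC25) calculated from six preparations.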

Rattus norvegicus [18] = assay: Compound was tested for antagonism of Ventricular Fibrilloflutter (VF) evoked by coronary artery ligation in the rat measured at 0.2 mg/kg dose; format: functional, Heart; method in brief: as §2
Cavia porcellus [19] = species: Cavia porcellus; assay: Compound was tested for antiarrhythmic activity (time taken to reach 50% repolarization) in guinea pig atria at 8(ug/mL) concentration; format: functional, Heart; method in brief: as §1
Rattus norvegicus [20] = assay: Effect on heart rate on 1 min post isoprenaline induced tachycardia in the anesthetized rat at 0.5 mg/kg dose.; format: functional; method in brief: as §4
Rattus norvegicus [21] = assay: Effect on heart rate before isoprenaline induced tachycardia in the anesthetized rat at 0.5 mg/kg dose; format: functional; method in brief: as §3
Mus musculus [22] = species: Mus musculus; assay: ED 50 value against aconitine-induced arrhythmias in mice; format: functional
Method in brief: (§5)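 Anaesthetised mice were given test compound intraperitoneally, then aconitine intravenously to induce arrhythmia. At least three doses were tested in separate groups (n = 6-10). ED50 is the dose raising the arrhythmogenic aconitine dose 50% above the control requirement.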

Rattus norvegicus [23] = assay: Compound was tested for antagonism of Ventricular Fibrilloflutter (VF) evoked by coronary artery ligation in the rat measured at 0.5 mg/kg dose; format: functional, Heart; method in brief: as §2
Cavia porcellus [24] = species: Cavia porcellus; assay: Compound was tested for antiarrhythmic activity (time taken to reach 50% repolarization) in guinea pig atria at 2(ug/mL) concentration; format: functional, Heart; method in brief: as §1
Cavia porcellus [25] = species: Cavia porcellus; assay: Compound was tested for antiarrhythmic activity expressed as resting membrane potential (RMP) in guinea pig atria at 2 ug/mL concentration; format: functional; details: Heart; method in brief: as §1
Rattus norvegicus [26] = assay: Mean change in heart rate recorded 14 min after the administration of compound.; format: functional; method in brief: as §4
Rattus norvegicus [27] = assay: Effect on heart rate before isoprenaline induced tachycardia in the anesthetized rat at 2 mg/kg dose; format: functional; method in brief: as §4
Rattus norvegicus [28] = assay: Effect of teh compound on heart rate on 1 min post isoprenaline induced tachycardia in the anesthetized rat at 2.0 mg/kg dose.; format: functional; method in brief: as §3
Rattus norvegicus [29] = assay: Compound that antagonized arrhythmias evoked by coronary artery ligation in the rat was measured at 1.0 mg/kg dose; format: functional; method in brief: as §2
Rattus norvegicus [30] = assay: Compound was tested for antagonism of Ventricular Fibrilloflutter (VF) evoked by coronary artery ligation in the rat measured at 1 mg/kg dose; format: functional, Heart; method in brief: as §2
Mus musculus [31] = species: Mus musculus; assay: ED 50 value against aconitine-induced arrhythmias in mice; IA is Inactive; format: functional, organism-based; method in brief: as §5
Rattus norvegicus [32] = assay: Effect on heart rate after isoprenaline induced tachycardia in the anesthetized rat at 2 mg/kg dose; format: functional; method in brief: as §3
Rattus norvegicus [33] = species: Rattus norvegicus; assay: Maximum increase in heart rate evoked by isoprenaline; format: functional; method in brief: as §4
Rattus norvegicus [34] = assay: Effect on heart rate before isoprenaline induced tachycardia in the anesthetized rat at 5 mg/kg dose; format: functional; method in brief: as §4
Rattus norvegicus [35] = assay: Effective dose that antagonized arrhythmias evoked by coronary artery ligation in the rat was measured at 5 mg/kg dose; format: functional
Rattus norvegicus [36] = assay: Compound was tested for antagonism of Ventricular Fibrilloflutter (VF) evoked by coronary artery ligation in the rat measured at 10 mg/kg dose; format: functional, Heart; method in brief: as §2
Rattus norvegicus [37] = assay: Effect on heart rate after isoprenaline induced tachycardia in the anesthetized rat at 5 mg/kg dose; format: functional; method in brief: as §3
Rattus norvegicus [38] = assay: Effect on heart rate on 1 min post isoprenaline induced tachycardia in the anesthetized rat at 5.0 mg/kg dose.; format: functional; method in brief: as §4
Rattus norvegicus [39] = assay: Compound was tested for antagonism of Ventricular Fibrilloflutter (VF) evoked by coronary artery ligation in the rat measured at 5 mg/kg dose; format: functional, Heart; method in brief: as §2
Rattus norvegicus [40] = assay: Compound was tested for antagonism of Ventricular Fibrilloflutter (VF) evoked by coronary artery ligation in the rat measured at 0.05 mg/kg dose; format: functional, Heart; method in brief: as §2
Rattus norvegicus [41] = assay: Effect on heart rate on 1 min post isoprenaline induced tachycardia in the anesthetized rat at 2.0 mg/kg dose.; format: functional; method in brief: as §4
Rattus norvegicus [42] = assay: Effective dose that antagonized arrhythmias evoked by coronary artery ligation in the rat was measured at 1.0 mg/kg dose; format: functional
Rattus norvegicus [43] = assay: Compound was tested for antagonism of arrhythmias evoked by coronary artery ligation in the rat measured at 1 mg/kg dose; format: functional; method in brief: as §2

Compound: CN(C)C1[C@H](O)C[C@H]2[C@@H]3CCc4cc(O)ccc4[C@H]3CC[C@]12C (stereo not given in full)
- APD90 (Cavia porcellus [1]): 70.9 ms
- RMP (Cavia porcellus [2]): 71.8 mV
- ED50 (Rattus norvegicus [3]): 0.15 mg/kg
- MRD (Cavia porcellus [4]): 30.5 V s-1
- APD90 (Cavia porcellus [5]): 98.9 ms
- VF (Rattus norvegicus [6]): 0%
- AP (Cavia porcellus [7]): 69.9 mV
- APD90 (Cavia porcellus [8]): 74.2 ms
- RMP (Cavia porcellus [9]): 69.3 mV
- APD50 (Cavia porcellus [10]): 29 ms
- AP (Cavia porcellus [11]): 78.9 mV
- Heart rate (Rattus norvegicus [12]): 434 beats min-1
- MRD (Cavia porcellus [13]): 86 V s-1
- AP (Cavia porcellus [14]): 73.5 mV
- MRD (Cavia porcellus [15]): 60.1 V s-1
- Increase (Rattus norvegicus [16]): 12.9%
- EC25 (Cavia porcellus [17]): 1.86 µg/mL (≈ 5.9 µM)
- VF (Rattus norvegicus [18]): 33%
- APD50 (Cavia porcellus [19]): 43.5 ms
- Heart rate (Rattus norvegicus [20]): 490 beats min-1
- Heart rate (Rattus norvegicus [21]): 442 beats min-1
- ED50 (Mus musculus [22]): 11.5 mg/kg
- VF (Rattus norvegicus [23]): 13%
- APD50 (Cavia porcellus [24]): 29.6 ms
- RMP (Cavia porcellus [25]): 70.1 mV
- Change (Rattus norvegicus [26]): -1.8%

Compound: CC(C)NCC(O)COc1ccc2c(c1)CC[C@@H]1[C@@H]2CC[C@]2(C)C(N(C)C)[C@H](O)C[C@@H]12 (stereo not given in full)
- APD90 (Cavia porcellus [1]): 69.8 ms
- Heart rate (Rattus norvegicus [27]): 394 beats min-1
- RMP (Cavia porcellus [2]): 70.4 mV
- MRD (Cavia porcellus [4]): 139.3 V s-1
- APD90 (Cavia porcellus [5]): 64.9 ms
- AP (Cavia porcellus [7]): 79.5 mV
- APD90 (Cavia porcellus [8]): 64.8 ms
- RMP (Cavia porcellus [9]): 69.1 mV
- APD50 (Cavia porcellus [10]): 20.7 ms
- AP (Cavia porcellus [11]): 83.8 mV
- MRD (Cavia porcellus [13]): 139.5 V s-1
- AP (Cavia porcellus [14]): 81.6 mV
- Heart rate (Rattus norvegicus [28]): 366 beats min-1
- MRD (Cavia porcellus [15]): 124 V s-1
- ED50 at 1 mg/kg (Rattus norvegicus [29]): < 1 mg/kg
- VF (Rattus norvegicus [30]): 13%
- EC25 (Cavia porcellus [17]): 13.7 µg/mL (≈ 31.8 µM)
- ED50 (Mus musculus [31]): inactive
- APD50 (Cavia porcellus [19]): 19.5 ms
- Heart rate (Rattus norvegicus [32]): 366 beats min-1
- APD50 (Cavia porcellus [24]): 26 ms
- RMP (Cavia porcellus [25]): 71 mV
- Increase (Rattus norvegicus [33]): 0%
- Change (Rattus norvegicus [26]): -7.1%

Compound: CC(=O)Nc1ccc(OCC(O)CNC(C)C)cc1 (stereo not given) [PRACTOLOL]
- Heart rate (Rattus norvegicus [34]): 459 beats min-1
- VF (Rattus norvegicus [6]): 80%
- ED50 (Rattus norvegicus [35]): 5.6 mg/kg
- VF (Rattus norvegicus [36]): 29%
- Increase (Rattus norvegicus [16]): 7.4%
- Heart rate (Rattus norvegicus [37]): 351 beats min-1
- Heart rate (Rattus norvegicus [38]): 377 beats min-1
- VF (Rattus norvegicus [39]): 43%
- Change (Rattus norvegicus [26]): -23.5%

Compound: CNC1[C@H](O)C[C@H]2[C@@H]3CCc4cc(OCC(O)CNC(C)(C)C)ccc4[C@H]3CC[C@]12C (stereo not given in full)
- Heart rate (Rattus norvegicus [27]): 415 beats min-1
- VF (Rattus norvegicus [6]): 0%
- VF (Rattus norvegicus [40]): 67%
- Heart rate (Rattus norvegicus [41]): 302 beats min-1
- ED50 (Rattus norvegicus [42]): 0.7 mg/kg
- Increase (Rattus norvegicus [16]): 3%
- EC25 (Cavia porcellus [17]): 38.6 µg/mL (≈ 89.6 µM)
- VF (Rattus norvegicus [43]): 25%
- ED50 (Mus musculus [31]): inactive
- Heart rate (Rattus norvegicus [32]): 294 beats min-1
- Change (Rattus norvegicus [26]): -29.2%
